Molecules are shown by their SMILES.

A short description of this data set: Toxicity liver stage against HepG2, at 10uM. Details: test concentration 10 uM, cell line HepG2-A16-CD81EGFP. The following applies: human, HepG2-A16-CD81EGFP cells; read-out: INHIBITION
In kind it is cell-based. The procedure, abridged:
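Uninfected HepG2-A16-CD81EGFP cells, 3 × 10^3 per well, 1536-well, plated on prespotted compound at 10 μM final, parasite-free screening media added to match infected plates; puromycin 10 μM positive, DMSO 0.5% negative; run in parallel with 48 h PbLuc assay at 37 °C, 5% CO2; viability by CellTiter-Glo luminescence, normalized to controls.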
Regarding `CCc1cnc(C)nc1NC1CC(=O)N(CC2CCCCC2)C1` (stereo unspecified), the cytotoxicity at 10 µM was -6.38%. As for `CC1CCN(C(=O)c2ccn(COc3ccc(F)cc3)n2)CC1`, the figure is -9.38%; as for `O=c1oc(-c2ccc(F)cc2)nn1CN1CCSCC1`, 0.449%; as for `O=C(COC1CCOC1)N(CC(F)F)c1cccc(Cl)c1` (stereo unspecified), 3.44%.

Turning to `Cc1n[nH]c(C)c1-c1nccnc1CC1CCCN(C)C1` (stereo unspecified), the cytotoxicity at 10 µM was -18.3%. As for `c1cc2n(n1)CC(CNCc1ccc(OC3CCCC3)nc1)CN2` (stereo unspecified), the figure is -5.17%; as for `CC(C)(C)c1nc(CNC2CCN(S(C)(=O)=O)CC2)cs1`, -2.34%; as for `Cc1cncc(C2CCN(C(=O)c3ccc(-n4cccn4)nc3)CC2)n1`, -0.701%. As for `CC(C)N(Cc1nccn1C)C(=O)c1cc(Cl)c[nH]c1=O`, the figure is -0.723%. As for `Cc1cnn(CC2CCCCN2CC(=O)N(C)Cc2ccc(C)o2)c1` (stereo unspecified), the figure is 10.6%. In the case of `COc1cccc2c1N(CC(=O)Nc1ccc(Br)cn1)CCC2`, the cytotoxicity at 10 µM is 36.5%.

Regarding `Cc1nc(CN2CCOCC3(CCCN(c4cnccn4)C3)C2)cs1` (stereo unspecified), the cytotoxicity at 10 µM is -1.81%. As to `O=C(CCc1ccccc1)NCC1CCN(Cc2cccs2)CC1`, the cytotoxicity at 10 µM was -2.68%. Next, `CC1(C)OCC2(CO1)CN(C(=O)c1cccc3ccccc13)C2`: -7.81%; `Cc1nc(CN2CCCC(CCc3ccc(F)c(F)c3)C2)c[nH]1` (stereo unspecified): -10.4%; `O=C(c1ccc2[nH]ccc2c1)N1CC[C@@H]2CN(CC3CC3)CCO[C@@H]2C1`: -108%. Next, `NC(=O)CCn1ccc(NC(=O)c2ccc(Br)o2)n1`: -1.39%; `Cc1cnn(C2CN(CC(=O)N(C)Cc3ccc(C)o3)C2)c1`: -15.9%. `Cn1cc(C2CCCN2C(=O)CCn2ccc3ccccc32)cn1` (stereo unspecified): the cytotoxicity at 10 µM turned out to be 8.84%. `O[C@H]1COCCN(Cc2cccc3c2OCO3)C1`: the cytotoxicity at 10 µM is -3.04%. As for `COc1ccc(-c2cn([C@H](CO)CC(C)C)nn2)cn1`, the figure is -2.03%. As for `CCS(=O)(=O)N1C[C@@H](c2nnc(C)o2)C[C@H]2OCC[C@H]21`, the figure is 1.36%.

With `Cc1noc(C)c1CN1C[C@H](OCC(=O)N(C)C)[C@H]2COC[C@H]21`, the cytotoxicity at 10 µM was 7.61%.

With `CC(NS(C)(=O)=O)c1nc(-c2ccc(Br)cc2)no1` (stereo unspecified), the cytotoxicity at 10 µM was found to be 4.29%. In the case of `COC(=O)N1CC(C)=C(C)CN1C(=O)Nc1ccc(Cl)c(Cl)c1`, the cytotoxicity at 10 µM is -1.53%. As for `COc1ccc(N2CCC(N3CCOC(C(F)(F)F)C3)CC2)cc1` (stereo unspecified), the figure is -20.5%; as for `c1ccc(CCCn2ccnc2-c2cn(C3CCNCC3)nn2)nc1`, -1.86%. Next, `c1cnc2[nH]c(C3CCCNC3)c(CN3CCCOCC3)c2c1` (stereo unspecified): -1.43%; `COc1cccc(C2SCC(=O)Nc3n[nH]cc32)c1OC(C)C` (stereo unspecified): 5.09%. Next, `Cc1nc(C2CCCN(C(=O)C3=NN(C(C)C)C(=O)CC3)C2)no1` (stereo unspecified): -3.32%; `O=C(c1ccc(C2CCNC2)cc1)N1CCC(N2CCC(O)CC2)CC1` (stereo unspecified): -7.62%. Regarding `CSCC(C)(O)CNc1cccc(F)c1C#N` (stereo unspecified), the cytotoxicity at 10 µM is 0.462%.

Take `OCCN1CCN(CC(O)c2ccc(C(F)(F)F)cc2)CC1` (stereo unspecified): the cytotoxicity at 10 µM is -10%. On to `CC(=O)NCC(=O)N1Cc2nccn2CC(CN2CCCC2)C1` (stereo unspecified), for which the cytotoxicity at 10 µM turned out to be 2.34%. As for `Cc1ccc(CN2CCOC3(CCCN(C(=O)c4ccco4)C3)C2)s1` (stereo unspecified), the figure is -10.3%; as for `Cc1cc(NC(=O)CN2CCCC2Cn2nc(C)nc2C)on1` (stereo unspecified), -3.31%. As for `Cc1cccnc1CC(C)N(C)C(=O)c1ccoc1C` (stereo unspecified), the figure is -12.6%.

For `CCNC(c1cccnc1)c1ccc(F)cc1F` (stereo unspecified), the cytotoxicity at 10 µM was -2.34%.

With `Cc1ccc(CN2CC[C@H]3CO[C@H](CN(C)C)[C@H]3C2)o1`, the cytotoxicity at 10 µM was -114%. As for `CS(=O)(=O)NC[C@@H]1OC[C@H]2CN(Cc3ccsc3)CC[C@H]21`, the figure is 14.3%; as for `COc1cccc2c1ccn2CCNC(=O)C1CCC1`, -3.54%; as for `Nc1nc(CNc2ncnc3c2CCN(Cc2ccoc2)CC3)cs1`, 1.63%. Next, `Nc1nc(N2CCCCCC2)ncc1C(=O)NCc1ccc(F)c(Cl)c1`: -0.585%; `CN(C)C(=O)CN1CCC2(CCN(S(C)(=O)=O)CC2)C1=O`: 2.2%; `CCCn1cnnc1-c1nc2c([nH]1)CC(c1ccc(Cl)cc1)CNC2=O` (stereo unspecified): -31.1%. For `CCOCC(=O)N1CCC[C@]2(C[C@@H](OCc3ccncc3)CO2)C1`, the cytotoxicity at 10 µM came to 14.5%.

As for `Cc1cn(Cc2ccc(F)c(F)c2)nc1N`, the cytotoxicity at 10 µM is -13.5%. As for `Cc1noc(C)c1Cn1cc(I)cc(C)c1=O`, the figure is 4.92%; as for `COCCNC(=O)NC1CCN(c2cnn(C)c2)C1` (stereo unspecified), 6%; as for `c1cc(C2CCN(C3CCCCC3)C2)n[nH]1` (stereo unspecified), 1.65%. For `Cc1cc(CNc2cc(Cl)ccc2OCCS(C)(=O)=O)no1`, the cytotoxicity at 10 µM was -2.27%. Take `CCS(=O)(=O)N1CC[C@H](OC)[C@H]2CN(Cc3ccncc3)C[C@H]21`: the cytotoxicity at 10 µM amounted to 10.3%. Next, `Cc1cccc(-c2noc(Cn3nc(C(N)=O)ccc3=O)n2)c1`: -1.15%; `Cc1ccc(CN2CCOC3(COCCN(Cc4ccncc4)C3)C2)o1` (stereo unspecified): -109%. As for `CC(Nc1ccc(Oc2cccc(C#N)c2)cc1)C(=O)NC1CC1` (stereo unspecified), the figure is 6.91%. For the compound `COCCNC(=O)Nc1ccc(C(=O)N2CCSCC2)cc1C`, the cytotoxicity at 10 µM is -2.13%. As for `CC(=O)N1CCN(C(=O)NCc2ccc(Cl)s2)CC1`, the figure is -15.4%; as for `Cc1cc(C(=O)NCCCn2nccc2C2CC2)c(=O)[nH]c1C`, 9%. As for `COc1ccccc1C1CC(=O)Nc2c1c(=O)[nH]n2C(C)C` (stereo unspecified), the figure is -4.08%.

Take `Cc1cc(N[C@H](CO)COCc2ccccc2)n2nc(C)cc2n1`: the cytotoxicity at 10 µM turned out to be 0.324%. As for `CC(C)N(CCS(C)(=O)=O)Cc1csc(Cc2ccc(Cl)cc2)n1`, the figure is -40.6%; as for `Cc1cc(C)c(C(=O)N(C)CCN(C)C(=O)c2[nH]c(C)cc2C)[nH]1`, -1.91%; as for `CN(Cc1ccco1)C(=O)CN1C(=O)c2ccccc2C1=O`, -2.96%. As for `O=C(Nc1ccc(-c2csnn2)cc1)NC(CCO)C1CC1` (stereo unspecified), the figure is 15.6%. With `O=C(O)[C@]12CCCN(Cc3ccccn3)[C@@H]1CCN(c1cnccn1)C2`, the cytotoxicity at 10 µM was 2.12%. As for `CN(C)c1ncc(-c2ccc(NC(=O)[C@@H]3CCCCN3)cc2)cn1`, the cytotoxicity at 10 µM was -7.94%.

For the compound `CCC(C(=O)NC1(CN2CCOCC2)CCCC1)n1cccn1` (stereo unspecified), the cytotoxicity at 10 µM was found to be 4.52%. Next, `CN(C)C(=O)n1c(C(=O)NC(C)(C)CO)cc2c1c1ccccc1n2C`: -76.2%; `CCOC(=O)c1coc(N2CCN(C(=O)c3cccc(OC)c3)CC2)n1`: 8.15%. As for `COC(=O)c1cc(C(=O)N2CCC(OC)CC2)n(-c2ccccc2)n1`, the figure is -15.1%. Regarding `COc1ncccc1CN1CCN(c2noc(C(C)C)n2)CC1`, the cytotoxicity at 10 µM is 10.5%. As for `CC(=O)N1CCO[C@@H]2CN(Cc3ccccc3F)C[C@@H]2C1`, the figure is -108%.

As for `CCn1c(C)nnc1CN(C)C1CCN(Cc2nccn2C)C1` (stereo unspecified), the cytotoxicity at 10 µM was found to be 17.8%. As for `CCc1cccc(CC(=O)NC2CCN(C(=O)NC(C)(C)C)CC2)c1`, the cytotoxicity at 10 µM is -4.73%. Next, `Cc1nc(C(=O)N2CC[C@@]3(C[C@H](NS(C)(=O)=O)CCO3)C2)cs1`: -72.9%. Next, `CCc1cnc(CN2CCC(N(C)Cc3noc(C)n3)C2)o1` (stereo unspecified): 4.92%; `Cc1ccc(OC2CCN(C(=O)C(C)Cn3cccn3)CC2)cc1` (stereo unspecified): -2.09%. Next, `Cc1cc(NCCS(C)(=O)=O)n2nc(C)cc2n1`: -14%; `CCS(=O)(=O)N1CCc2c(cnc(-c3cccnc3)c2C(=O)O)C1`: 2.66%. As to `CC1CN(C)CCN1C(=O)Nc1nc(-c2cccn2C)cs1` (stereo unspecified), the cytotoxicity at 10 µM is -2.38%.

As for `CCc1nccn1C1CCCN(C(=O)CCCc2ccccn2)C1` (stereo unspecified), the cytotoxicity at 10 µM is -18.7%. As for `Cc1ccc(CN2CCC3(CCN(Cc4ccncc4)CC3)CC2)cc1`, the figure is 8.4%; as for `CC(C)c1cc(CSCCC(=O)O)no1`, -7.52%. As for `c1csc(C2(NCc3csc(C4CC4)n3)CCCC2)n1`, the figure is -3.75%. Next, `Cc1ccc(-c2cc(C(=O)NCCC3=CCCCC3)[nH]n2)o1`: -55.1%; `CSc1ccc(S(=O)(=O)N2CCCCC2CCNC(C)=O)cc1` (stereo unspecified): -9.61%. In the case of `Cn1nc(C(=O)N2CCCC2)c2c1CN(CC1CCOCC1)C2`, the cytotoxicity at 10 µM was -2.51%. Next, `CCN(C(=O)CN1CCCC1c1ccc(OC)cc1)c1ccccc1` (stereo unspecified): -2.25%; `NC(=O)C1CCN(C(=O)NCc2ccccc2-n2cccn2)C1` (stereo unspecified): -18.4%; `C(=C\c1ccc(CN2CCCC2)cn1)/c1ccccc1`: 9.81%.

In the case of `O=C(O)CN(C(=O)c1ccccc1)[C@H]1C[C@H]2CCOC[C@H]2C1`, the cytotoxicity at 10 µM is -1.03%.

On to `O=C(Nc1ccc2ncccc2c1)C1CC(=O)N(Cc2ccccn2)C1` (stereo unspecified), for which the cytotoxicity at 10 µM came out at 3.31%. As for `CCCN1CCCN(c2ccc(-n3ccc(C)n3)nn2)CC1`, the figure is -1.2%; as for `COCC1CC2(CCN(C(=O)c3ccccc3C)CC2)CN1C(C)C` (stereo unspecified), 7.77%. As for `COc1cccc(C2CC(=O)Nc3nc(N4CCOCC4)sc32)c1OC` (stereo unspecified), the figure is -3.26%; as for `CN(C)Cc1cc(C2CCN(C(=O)C3CCCNC3)CC2)nn1C` (stereo unspecified), -8.67%.

These data come from ChEMBL document CHEMBL4513216, “Probing the Open Global Health Chemical Diversity Library for Multistage-Active Starting Points for Next-Generation Antimalarials” (ACS Infect Dis, 2020).
